SENP8 block-1: blocks the human protease SENP8. actives 1.2% (n = 330,000). inhibition, % at 10 µM. purified SENP8, Z-RLRGG-aminoluciferin cleavage, luminescence. AID 2540. Q96LD8; in the data active means inhibition above about 50%
Target sequence (Q96LD8 whole entry, looked up): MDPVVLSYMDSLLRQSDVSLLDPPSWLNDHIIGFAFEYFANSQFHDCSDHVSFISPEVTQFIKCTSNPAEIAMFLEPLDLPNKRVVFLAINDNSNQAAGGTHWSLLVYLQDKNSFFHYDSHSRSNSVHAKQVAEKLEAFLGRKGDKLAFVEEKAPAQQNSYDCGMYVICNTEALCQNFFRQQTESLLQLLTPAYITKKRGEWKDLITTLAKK
SENP8 block-2: inhibitors of human SENP8 protease | Q96LD8 | recombinant SENP8, Nedd8 substrate fluorescence | inhibition, % at 20 µM | actives 0.64% (n = 360,000); in the data active means inhibition mostly above about 40%, no sharp cut-off; inactive means mostly below about 27%
SENP6 inh: inhibitors of human SENP6 protease | actives 1.8% (n = 330,000) | inhibition, % at 10 µM | Q9GZR1 | Recombinant SENP6 catalytic domain, aminoluciferin luminescence | AID 2599;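 active means inhibition above about 50% at the single tested dose, limit read from the data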
SENP7 inh: blocks the human protease SENP7; Q9BQF6; recombinant SENP7, Z-RLRGG-aminoluciferin luminescence, 40 min; inhibition, % at 5 µM; actives 1.5% (n = 330,000); AID 434973;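 active means inhibition above about 50% at the single test dose, limit read from the data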
SENP1 FRET inh: SENP1 (human) catalytic domain inhibition. recombinant SENP1 catalytic domain, CyPet-SUMO1-YPet FRET cleavage. actives 0.21% (n = 360,000). inhibition, % at 10 µM. AID 624204. Q9P0U3;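 active means inhibition at least 30% at 10 µM, raw YFP signal under a set limit, fluorescence ratio 0.5 to 1.5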
Target sequence (Q9P0U3 419-644 limits assumed): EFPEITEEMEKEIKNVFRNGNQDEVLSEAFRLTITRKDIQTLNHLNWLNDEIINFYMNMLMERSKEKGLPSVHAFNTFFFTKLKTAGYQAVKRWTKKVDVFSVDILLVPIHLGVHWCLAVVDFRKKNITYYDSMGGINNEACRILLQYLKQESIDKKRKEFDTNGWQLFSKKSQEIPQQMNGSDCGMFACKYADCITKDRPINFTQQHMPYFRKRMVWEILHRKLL
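material = recombinant human SENP1 catalytic domain, His6-tagged | quantity = 20 pM enzyme | reagent = 25 nM SUMO1 FRET substrate | compound dosing = 10 µM single point, 0.5% DMSO | timing = 50 min enzyme reaction, room temperature, light-protected | detection = FRET, CFP and YFP emission | control set = no-enzyme low, enzyme-DMSO high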
SENP8 confirm: confirmation of human SENP8 protease inhibitors; inhibition, % at 12.5 µM; shares compounds with SENP7 inh; AID 488912; Recombinant SENP8, Z-RLRGG-aminoluciferin luminescence, 60 min; actives 40% (n = 6,200);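 active means mean inhibition across replicates above about 50%, limit read from the data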
SENP6 conf: human SENP6 inhibition, confirmed; shares compounds with SENP7 inh; recombinant SENP6, Z-RLRGG-aminoluciferin luminescence; inhibition, % at 12.5 µM; actives 58% (n = 6,200); AID 488915
SENP7 confirm: human SENP7 inhibition, confirmed | shares compounds with SENP7 inh | recombinant SENP7, Z-RLRGG-aminoluciferin luminescence, 40 min | inhibition, % at 12.5 µM | actives 69% (n = 6,200) | AID 488917
Casp3 select: inhibits human caspase-3 in SENP selectivity test; shares compounds with SENP7 inh; purified caspase-3, Z-DEVD-aminoluciferin luminescence, 60 min; inhibition, % at 12.5 µM; actives 60% (n = 6,200); AID 488918;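 active means mean inhibition above about 50%, limit read from the data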
Target sequence (P42574 28-227 limits assumed): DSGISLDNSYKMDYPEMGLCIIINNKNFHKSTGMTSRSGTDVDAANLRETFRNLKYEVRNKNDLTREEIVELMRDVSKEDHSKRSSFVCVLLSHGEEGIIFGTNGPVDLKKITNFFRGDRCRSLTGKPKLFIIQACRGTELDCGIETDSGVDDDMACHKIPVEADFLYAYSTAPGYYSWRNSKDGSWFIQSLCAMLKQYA
Luc interf: counter-screen for SENP inhibitors: luminescence interference; inhibition, % at 12.5 µM; actives 39% (n = 6,200); Pre-incubated SENP8/Z-RLRGG-aminoluciferin, luciferase luminescence interference; AID 488919; shares compounds with SENP7 inh;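 active means mean inhibition above about 50% when retested at one dose, limit read from the data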
Large screens that a line does not name were inactive (follow-up assays come after a bar, where shown). The list is not random: actives were taken first. Their share in the collection is about 2.5%.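 How the source made its calls, unless noted: active means mean inhibition above about 50% in the one-dose retest (limit read from the data); inactive means the rest.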

CCS(=O)(=O)Nc1cccc(C2=NN(S(=O)(=O)c3ccc(C)cc3)C(c3cccs3)C2)c1 (centres undefined)	none
C[C@@H]1CN([C@H](C)CO)S(=O)(=O)c2ccc(C#Cc3ccccc3F)cc2O[C@@H]1CN(C)C(=O)Cc1ccccc1	none (no result: SENP8 block-1, SENP6 inh, SENP7 inh)
CC1=NN2C(=N)/C(=C\c3cc(C)n(-c4ccccc4)c3C)C(=O)N=C2S1	none
OCC1(Cc2ccccc2)CCCN(Cc2ccn[nH]2)C1 (centres undefined)	none
COc1ccc(-c2[nH]nc3nc(N4CCN(C(=O)c5ccoc5)CC4)cc(C(F)(F)F)c23)cc1	none (no result: SENP8 block-1, SENP6 inh, SENP7 inh)
CN(C)c1ccc(NC(=O)Nc2cccc(Cl)c2)cc1	SENP8 block-1 80.4, SENP6 inh 89.2, SENP7 inh 88.5 | SENP8 confirm 76.3 | SENP6 conf 85.4 | SENP7 confirm 99.3 | Casp3 select 82.2 | Luc interf 66.2
COc1ccc(C(=O)O/N=C(\C)c2ccccc2)cc1	SENP8 block-1 97, SENP6 inh 95, SENP7 inh 100 | SENP8 confirm 100 | SENP6 conf 101 | SENP7 confirm 103 | Casp3 select 99 | Luc interf 98
Clc1ccc(-c2nnc(SCc3nc4ccccc4[nH]3)o2)c(Cl)c1	none
CC(=O)Nc1ccc(C=NNc2ccc(S(=O)(=O)Nc3ccccc3C(=O)O)cc2[N+](=O)[O-])cc1	none
CSc1ccccc1NC(=O)Nc1cccc(F)c1	SENP8 block-1 69, SENP6 inh 86, SENP7 inh 83 | SENP8 confirm 87 | SENP6 conf 86 | SENP7 confirm 98 | Casp3 select 79 | Luc interf 68
CCOc1cccc(CNn2cnnc2)c1OCc1ccccc1Cl	none
Cc1ccc(NC(=O)n2ncc3c(C)cccc32)c(C)c1	none
Cc1[nH][nH]c(=O)c1N=Nc1ccc(Cl)cc1	none
COc1cccc(-c2nc(-c3ccc(C(=O)O)cc3)no2)c1	SENP8 block-1 95.4, SENP6 inh 99.0, SENP7 inh 97.2 | SENP8 confirm 99.2 | SENP6 conf 99.9 | SENP7 confirm 103.2 | Casp3 select 99.1 | Luc interf 86.4
Cc1cc(C)n(-c2ccc(C(=O)Nc3sccc3C(N)=O)cc2)n1	SENP6 inh 74.8, SENP7 inh 63.3 | SENP8 confirm 63.8 | SENP6 conf 64.5 | SENP7 confirm 82.0 | Casp3 select 58.0 | Luc interf inactive
CCOC(=O)C(C)On1c(-c2ccc(Cl)cc2)nc2ccc([N+](=O)[O-])cc21 (centres undefined)	SENP8 block-1 65.1, SENP6 inh 70.0 | SENP8 confirm inactive | SENP6 conf inactive | SENP7 confirm inactive | Casp3 select inactive | Luc interf inactive
Cc1cc(C)c(C)c(OCc2nc(-c3cccnc3)no2)c1	none
CCN(c1ccccc1)S(=O)(=O)c1nnc(NC(=O)c2ccccc2OC)s1	none
N/C(=N\OC(=O)c1cccs1)c1cccc(Br)c1	SENP8 block-1 80.1, SENP7 inh 87.5 | SENP8 confirm 87.3 | SENP6 conf 88.6 | SENP7 confirm 99.1 | Casp3 select 89.6 | Luc interf 82.0
Cc1ccc(C(=O)Nc2scc(-c3ccccc3)c2C(=O)O)o1	SENP8 block-1 66.5, SENP7 inh 57.1 | SENP8 confirm 85.5 | SENP6 conf 85.0 | SENP7 confirm 96.1 | Casp3 select 92.2 | Luc interf 81.7
O=c1c2c(nc3cc(-c4ccc(Cl)cc4)[nH]n13)CCS2	SENP8 block-1 85, SENP6 inh 88, SENP7 inh 73 | SENP8 confirm inactive | SENP6 conf inactive | SENP7 confirm inactive | Casp3 select inactive | Luc interf inactive
Cc1ccc(OCc2nc(-c3ccccc3)no2)c(C)c1	SENP6 inh 55.1 | SENP8 confirm inactive | SENP6 conf inactive | SENP7 confirm 55.7 | Casp3 select inactive | Luc interf inactive
COC(=O)[C@]12C(=O)NC[C@H](CN1c1ccc(Cl)c(C)c1)N2C	SENP7 inh 100 | SENP8 confirm inactive | SENP6 conf inactive | SENP7 confirm inactive | Casp3 select inactive | Luc interf inactive
Cc1cc(S(=O)(=O)Nc2ccc(C(=O)NCCN3CCOCC3)cc2)ccc1F	none (no result: SENP8 block-1, SENP6 inh, SENP7 inh)
COc1cccc(-c2nc(-c3ccccn3)no2)c1OC	none
COc1ccc(Nc2ncccc2C(=O)O)cc1	SENP6 inh 57.2 | SENP8 confirm inactive | SENP6 conf inactive | SENP7 confirm 75.8 | Casp3 select 81.1 | Luc interf 62.7
O=C(c1ccc([N+](=O)[O-])s1)N1CCCc2ccccc21	none
Cc1nc(NCCc2ccccc2)sc1C(=O)N(C)C	none
Cc1cccc(N=C2NC(=O)/C(=C/c3cccs3)S2)c1	SENP6 inh 52.1 | SENP8 confirm inactive | SENP6 conf inactive | SENP7 confirm inactive | Casp3 select inactive | Luc interf inactive
O=C(Nc1ccccn1)c1csc2c1CCCC2	none
O=C1CCCN1CCCNc1ccc2nnc(CCC(=O)N3CCN(c4ccccc4)CC3)n2n1	none
Cc1cc(C(=O)COC(=O)c2n[nH]c3ccccc23)c(C)n1CC1CCCO1 (centres undefined)	SENP8 block-1 86.6, SENP6 inh 85.7 | SENP8 confirm inactive | SENP6 conf 91.5 | SENP7 confirm 98.6 | Casp3 select 90.0 | Luc interf 77.4
COc1ccc(CN2C(=O)Cc3c2nc(N)c2c(N)nc(N4CCCCC4)c(C#N)c32)cc1	SENP6 inh 60.6 (no result: SENP8 block-2, SENP1 FRET inh) | SENP8 confirm inactive | SENP6 conf inactive | SENP7 confirm inactive | Casp3 select inactive | Luc interf inactive
Clc1ccc(-c2nc3ncccn3c2Nc2ccc3c(c2)OCO3)cc1	none
O=C(CSc1nnc(NC(=O)c2c(F)cccc2F)s1)Nc1ccc(F)cc1	none
Cc1ccc2[nH]c3c(c2c1)CN(C(=O)CN1CCCc2ccccc21)CC3	SENP6 inh 94.6 | SENP8 confirm inactive | SENP6 conf inactive | SENP7 confirm inactive | Casp3 select inactive | Luc interf inactive
CCOC(=O)c1ccc(NCc2nc3ccccc3n2C)cc1	SENP8 block-1 61, SENP7 inh 79 | SENP8 confirm 82 | SENP6 conf 83 | SENP7 confirm 96 | Casp3 select 86 | Luc interf 83
